In paper PMC8052682 (Chemical communications (Cambridge, England), 2021):

Columns and labels:
[1] = system: MDA-MB-231 breast carcinoma cells; assay: Wound-healing; type: cell-based; settings: wound-healing assay, 20-hour time span, six biological replicates
Procedure, shortened: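 Scratch-wound migration of MDA-MB-231 breast carcinoma cells followed over 20 h with test compounds (a glycopeptide, a peptide, or heparin) at several concentrations. Migration was scored as relative migration, and the concentration giving maximal inhibition of migration was noted.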

[2] = system: integrin; settings: ref [3], [20]; cited from earlier work

Substance: heparin
- concentration at which maximal inhibitory effect on migration is reached [1]: 6 µM
- integrin binding relative to heparan sulfate (in words) [2]: binds more tightly with integrin than heparan sulfate
